The results in this text go back to ChEMBL document CHEMBL1687804, “Comparative efficacies of human simulated exposures of telavancin and vancomycin against methicillin-resistant Staphylococcus aureus with a range of vancomycin MICs in a murine pneumonia model” (Antimicrob Agents Chemother, 2010).

Converted amounts (≈) assume the structure as drawn. Where only a bound is given, the exact number is not on record here.

Type in all cases: functional
Test [1] has as its system Staphylococcus aureus. Nature of the test: Antibacterial activity against hospital-associated methicillin-resistant Staphylococcus aureus isolate 360 by broth microdilution assay. The essentials: (§1)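 MIC by broth microdilution using dry-form panels, run in triplicate per isolate; modal MIC reported. Isolates were stored at −80°C in skim milk and subcultured twice on Trypticase soy agar with 5% sheep blood at 35°C before use.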
A general note: Dilution methods test growth across graded concentrations, often in twofold steps.

For test [2], the system named is Staphylococcus aureus. Nature of the test: Antibacterial activity against vancomycin-intermediate Staphylococcus aureus isolate 453 (NRS23) by broth microdilution assay. The method in brief: as §1
Test [3] relates to Staphylococcus aureus. Nature of the test: Antibacterial activity against community-associated methicillin-resistant Staphylococcus aureus isolate 156 by broth microdilution assay. The method in brief: as §1
Test [4] has as its system Staphylococcus aureus. Nature of the test: Antibacterial activity against vancomycin-intermediate Staphylococcus aureus isolate 440 (A6298) by broth microdilution assay. The method in brief: as §1
The subject of test [5] is Staphylococcus aureus. Nature of the test: Antibacterial activity against vancomycin-heteroresistant Staphylococcus aureus isolate 38 (Mu3) by broth microdilution assay. The essentials:
as §1

Test [6] relates to Staphylococcus aureus. Nature of the test: Antibacterial activity against vancomycin-intermediate Staphylococcus aureus isolate 435 by broth microdilution assay. The essentials: as §1
Test [7] deals with Staphylococcus aureus. Description: Antibacterial activity against hospital-associated methicillin-resistant Staphylococcus aureus isolate 56 (494) by broth microdilution assay. The essentials: as §1
Test [8] concerns Staphylococcus aureus. Nature of the test: Antibacterial activity against vancomycin-intermediate Staphylococcus aureus isolate 454 (NRS404) by broth microdilution assay. The method in brief:
as §1

Test [9] concerns Staphylococcus aureus. Description: Antibacterial activity against hospital-associated methicillin-resistant Staphylococcus aureus isolate 336 by broth microdilution assay. The essentials: as §1
In test [10] the test system is Staphylococcus aureus. Description: Antibacterial activity against vancomycin-heteroresistant Staphylococcus aureus isolate 443 by broth microdilution assay. The method in brief:
as §1

Test [11] deals with Staphylococcus aureus. Description: Antibacterial activity against community-associated methicillin-resistant Staphylococcus aureus isolate 145 by broth microdilution assay. The method in brief: as §1
Test [12] deals with Staphylococcus aureus. Description: Antibacterial activity against hospital-associated methicillin-resistant Staphylococcus aureus isolate 412 by broth microdilution assay. The essentials: as §1
For test [13], the system named is Staphylococcus aureus. Description: Antibacterial activity against hospital-associated methicillin-resistant Staphylococcus aureus isolate 152 by broth microdilution assay. The essentials:
as §1

For `CCCCCCCCCC(=O)N[C@@H](Cc1c[nH]c2ccccc12)C(=O)N[C@H](CC(N)=O)C(=O)N[C@@H](CC(=O)O)C(=O)N[C@@H]1C(=O)NCC(=O)N[C@@H](CCCN)C(=O)N[C@@H](CC(=O)O)C(=O)N[C@H](C)C(=O)N[C@@H](CC(=O)O)C(=O)NCC(=O)N[C@H](CO)C(=O)N[C@@H]([C@H](C)CC(=O)O)C(=O)N[C@@H](CC(=O)c2ccccc2N)C(=O)O[C@@H]1C`, the MIC in test [1] was determined as 0.5 µg/mL (≈ 0.309 µM); in test [2], 1 µg/mL (≈ 0.617 µM); in test [3], 0.5 µg/mL (≈ 0.309 µM); in test [4], 1 µg/mL (≈ 0.617 µM); in [5], 0.5 µg/mL (≈ 0.309 µM); in test [6], 0.5 µg/mL (≈ 0.309 µM). Also, the MIC is 0.5 µg/mL (≈ 0.309 µM) in test [7]; 1 µg/mL (≈ 0.617 µM) in test [8]; 0.5 µg/mL (≈ 0.309 µM) in test [9]; 0.5 µg/mL (≈ 0.309 µM) in [10]; 0.5 µg/mL (≈ 0.309 µM) in test [11]; 0.5 µg/mL (≈ 0.309 µM) in test [12]. In test [13], this compound had an MIC of 0.5 µg/mL (≈ 0.309 µM).
On to `O=C(O)c1cn(C2CC2)c2cc(N3CCNCC3)c(F)cc2c1=O` [CIPROFLOXACIN], for which the MIC in test [1], in test [2], in test [3], in test [4], in [5] and in test [6] was at least 16 µg/mL throughout. The MIC in test [7] was 0.5 µg/mL (≈ 1.51 µM); in test [8] it was at least 16 µg/mL; in test [9], at least 16 µg/mL; in [10] it was at least 16 µg/mL; in test [11], 8 µg/mL (≈ 24.1 µM); in test [12], at least 16 µg/mL. The compound also registered an MIC in test [13] of 0.5 µg/mL (≈ 1.51 µM).
On to `CCC[C@@H]1C[C@@H](C(=O)N[C@@H]([C@H]2O[C@H](SC)[C@H](O)[C@@H](O)[C@H]2O)[C@H](C)Cl)N(C)C1` [CLINDAMYCIN], for which the MIC was at least 8 µg/mL in test [1]; at least 8 µg/mL in test [2]; at most 0.5 µg/mL in test [3]; at least 8 µg/mL in [4]; at least 8 µg/mL in [5]; at most 0.5 µg/mL in test [6]. Moreover, the MIC is 0.25 µg/mL (≈ 0.588 µM) in test [7]; at most 0.5 µg/mL in test [8]; at least 8 µg/mL in [9]; at least 8 µg/mL in test [10]; at least 8 µg/mL in [11]; at most 0.5 µg/mL in [12]. The compound further yielded an MIC in [13] of 0.125 µg/mL (≈ 0.294 µM).
As for `CN(C)c1cc(NC(=O)CNC(C)(C)C)c(O)c2c1C[C@H]1C[C@H]3[C@H](N(C)C)C(O)=C(C(N)=O)C(=O)[C@@]3(O)C(O)=C1C2=O` [TIGECYCLINE], the MIC came to 0.25 µg/mL (≈ 0.427 µM) in [1]; 0.125 µg/mL (≈ 0.213 µM) in test [2]; 0.125 µg/mL (≈ 0.213 µM) in [3]; 0.125 µg/mL (≈ 0.213 µM) in test [4]; 0.5 µg/mL (≈ 0.854 µM) in [5]; 0.25 µg/mL (≈ 0.427 µM) in [6]. Moreover, the MIC in [7] came out at 0.5 µg/mL (≈ 0.854 µM); in [8], 0.125 µg/mL (≈ 0.213 µM); in test [9], 0.5 µg/mL (≈ 0.854 µM); in test [10], 0.25 µg/mL (≈ 0.427 µM); in test [11], 0.25 µg/mL (≈ 0.427 µM); in [12] it was 0.25 µg/mL (≈ 0.427 µM). The compound further registered an MIC in test [13] of 0.25 µg/mL (≈ 0.427 µM).

As usually defined, the MIC is the smallest concentration in the dilution series that meets the test's criterion for growth inhibition.
